# In the library only some 5.8% were active in any assay of this set; here they are far more common.
# Pf Dd2 inh: P. falciparum Dd2 growth inhibition; 94,000 tested, 2.3% active; activity change, % at 10 µM; SYBR Green, 72 h; stronger effect = lower value; AID 1159554; in the data active = activity change below about -80%; inconclusive = no clear call, values can overlap the other calls
# IDH1 mut inh: inhibitors of human IDH1 R132H; AID 624101; inhibition, % at 10 µM; O75874; IDH1 R132H reductase, diaphorase/resazurin fluorescence, 60 min; 70,000 tested, 0.18% active; in the data active = inhibition above about 34%; inconclusive = no clear call, values can overlap the other calls; inactive = below about 11%;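 also: 0% = DMSO and 100% = no enzyme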
# Target sequence (O75874 whole entry R132H): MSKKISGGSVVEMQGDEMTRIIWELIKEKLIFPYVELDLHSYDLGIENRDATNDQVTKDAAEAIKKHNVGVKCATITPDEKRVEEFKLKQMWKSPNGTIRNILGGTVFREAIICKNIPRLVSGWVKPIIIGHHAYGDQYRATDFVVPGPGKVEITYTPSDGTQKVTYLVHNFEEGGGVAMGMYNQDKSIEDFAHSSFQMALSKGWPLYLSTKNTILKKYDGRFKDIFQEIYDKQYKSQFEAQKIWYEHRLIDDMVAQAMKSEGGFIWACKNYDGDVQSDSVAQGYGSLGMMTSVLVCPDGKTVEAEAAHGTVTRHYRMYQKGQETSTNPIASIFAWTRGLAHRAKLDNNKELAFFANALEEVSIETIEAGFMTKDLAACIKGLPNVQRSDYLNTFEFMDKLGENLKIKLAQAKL
# T cruzi growth-1: blocks T. cruzi growth in NIH3T3 culture; T. cruzi beta-gal in NIH3T3, GalScreen luminescence, 90 h; inhibition, % at 8.34 µM; 77,000 tested, 5.9% active;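 active = mean inhibition above about 93%, with at least 55% of replicates each passing it, limit read from the data, passing the limit was not always enough; inconclusive = only one of those two conditions holds; inactive = neither condition holds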
# KDM4C inh: KDM4C (human) demethylase inhibition; GST-KDM4C 2-372, H3K9me3 peptide, LANCE TR-FRET; inhibition, % at 12.5 µM; 96,000 tested, 0.15% active; AID 720574;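 active = mean replicate inhibition above about 25%, with at least 55% of replicates also reaching it, limit read from the data, passing the limit was not always enough; inconclusive = only one of those two conditions met; inactive = neither condition met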
#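 Material: GST-tagged GASC-1 (JMJD2C) catalytic fragment, aa 2-372. Input: enzyme final amount 10 nM. Medium: HEPES buffer, pH 7.5, plus ascorbate. Reagent: H3K9me3 peptide substrate, Fe(II), 2-oxoglutarate. Doses: single dose. Times: reaction 30 min RT, detection step 1 h RT. Measured by: LANCE TR-FRET. Evaluation: Fall in 671/618 emission ratio as inhibition.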
# T cruzi growth-2: inhibitors of T. cruzi proliferation | 5,600 tested, 72% active | T. cruzi beta-gal in NIH3T3, GalScreen luminescence, 90 h | inhibition, % at 8.35 µM | shares compounds with T cruzi growth-1;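 active = mean replicate inhibition above about 95% and at least 55% of replicates individually reaching it, limit read from the data; inconclusive = only one of the two criteria is met; inactive = neither criterion is met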
# T cruzi growth-3: Trypanosoma cruzi proliferation inhibition. shares compounds with T cruzi growth-1. T. cruzi beta-gal in NIH3T3, GalScreen luminescence, 90 h. inhibition, % at 2.09 µM. 5,600 tested, 21% active. AID 651740;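 active = mean inhibition above about 95%, with at least 55% of replicates also reaching it, limit read from the data; inconclusive = meets just one of the two conditions; inactive = meets neither condition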;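 also: plate controls were neutral control median for no effect and positive control median for full effect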
# 3T3 cytotox: NIH/3T3 (mouse) viability loss; shares compounds with T cruzi growth-1; cytotoxicity (signal decrease), % at 8.35 µM; NIH/3T3 viability, CellTiter-Glo ATP luminescence, 90 h; 5,600 tested, 14% active; AID 651742;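 active = mean signal decrease across replicates above about 35% based on untreated-well scatter, with enough replicates individually passing, limit read from the data; inconclusive = no rule stated though some were filed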;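 also: 0% = median of neutral control wells and 100% = median of positive control wells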
# 3T3 cytotox 2: kills mouse NIH/3T3 fibroblasts; shares compounds with T cruzi growth-1; NIH/3T3 viability, CellTiter-Glo ATP luminescence, 90 h; inhibition, % at 24.9 µM; 5,600 tested, 56% active;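 active = mean loss of cell viability signal at or above a set limit, and enough replicates individually reaching it; inconclusive = meets only the mean limit or only the replicate share; inactive = meets neither condition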;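 also: 0% = median of neutral control wells and 100% = median of positive control wells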
# Starred values were filed as active, the others as inactive; u = inconclusive; x = no result shown; ! = not confirmed by another sample.
SMILES,Pf Dd2 inh,IDH1 mut inh,T cruzi growth-1,KDM4C inh,T cruzi growth-2,T cruzi growth-3,3T3 cytotox,3T3 cytotox 2
COc1cccc(S(=O)(=O)N(C)C[C@@H]2Oc3ncc(C#CCC(C)C)cc3C(=O)N([C@H](C)CO)C[C@@H]2C)c1,-15,x,-22,-1,x,x,x,x
COc1cccc(NC(=O)N2[C@H](CNC(C)C)[C@H](c3ccccc3)[C@@H]2CO)c1,6,x,21,-1,x,x,x,x
COc1ccc(S(=O)(=O)Nc2ccc3c(c2)CC(=O)N([C@H](C)CO)C[C@@H](C)[C@H](CN(C)Cc2ccc(C(F)(F)F)cc2)O3)cc1,8,2,u,0,102*,45,5,59*
COc1ccc(S(=O)(=O)N(C)C[C@H]2OCCCC[C@@H](C)Oc3ccc(NC(=O)Nc4ccccc4)cc3C(=O)N([C@@H](C)CO)C[C@@H]2C)cc1,-64,x,100*,-2,112*,1,8,u
COc1ccc(NC(=O)Nc2cccc3c2O[C@H](CN(C)C(=O)Nc2ccccc2)[C@@H](C)CN([C@H](C)CO)C3=O)cc1,-4,0,-15,0,x,x,x,x
COc1ccc(S(=O)(=O)N2CC[C@H]3[C@@H](CO)N(C)c4ccc(C5=CCCCC5)cc4[C@H]32)cc1,-16,x,u,4,90,108*,10,70*
CCCC#Cc1ccc([C@H]2[C@@H](CO)N3CCCCN(S(=O)(=O)Cc4ccccc4)C[C@@H]23)cc1,-23,x,82,0,x,x,x,x
c1ccc(-c2nnc(SCc3nc4ccccc4s3)n2-c2ccccc2)cc1,x,0,x,x,x,x,x,x
O=C(Nc1cccc(F)c1)N1CCCCN2[C@H](C1)[C@H](c1ccc(C#Cc3ccccc3)cc1)[C@@H]2CO,-23,x,100*,-2,101*,u,15,38*
C[C@@H]1CCCCO[C@@H](CN(C)C(=O)CCC(F)(F)F)[C@H](C)CN([C@@H](C)CO)C(=O)c2cc(N(C)C)ccc2O1,-3,-4,u,6,50,64,-29,-18
CCCNC(=O)N(C)C[C@@H]1Oc2cc(C#Cc3cccc(F)c3)ccc2S(=O)(=O)N([C@H](C)CO)C[C@H]1C,-35,2,u,-4,106*,71,47*,94*
CC(C)NC(=O)N(C)C[C@H]1Oc2c(NC(=O)C3CC3)cccc2C(=O)N([C@@H](C)CO)C[C@H]1C,7,x,-11,0,x,x,x,x
C[C@H]1CN([C@@H](C)CO)C(=O)Cc2cc(N(C)C)ccc2O[C@@H]1CN(C)Cc1ccc2c(c1)OCO2,-2,0,107*,7,101*,63,1,12
C[C@H](O)C#Cc1ccc([C@H]2[C@H]3CN(S(=O)(=O)c4ccccc4)CCCCN3[C@H]2CO)cc1,-9,x,u,-1,97*,20,3,6
CCn1c(SCC(=O)Nc2c(C)cc(C)cc2C)nnc1-c1ccc(Br)cc1,x,0,x,x,x,x,x,x
COc1ccc(NC(=O)Nc2ccc3c(c2)C(=O)N([C@H](C)CO)C[C@@H](C)[C@H](CN(C)C(=O)Nc2ccc4c(c2)OCO4)OCCCC[C@@H](C)O3)cc1,-42,0,117*,0,111*,64,9,17
C[C@H]1CN([C@@H](C)CO)S(=O)(=O)c2ccc(C#CC3CCCC3)cc2O[C@H]1CN(C)S(C)(=O)=O,0,-2,89,-3,x,x,x,x
C[C@@H]1CCCCO[C@@H](CN(C)C(=O)Nc2ccccc2)[C@H](C)CN([C@H](C)CO)C(=O)c2cc(NC(=O)Nc3ccccc3)ccc2O1,-50,-1,99*,-3,108*,60,2,3
Cc1cc(C(=O)Nc2cccc3c2O[C@H](CN(C)C)[C@H](C)CN([C@@H](C)CO)C3=O)n(C)n1,11,x,u,1,26,-16,6,2
C[C@H]1CN([C@@H](C)CO)C(=O)c2cc(C#Cc3ccccn3)cnc2O[C@@H]1CN(C)Cc1cncnc1,22,0,111*,1,108*,23,-12,5
CCCC#Cc1ccc2c(c1)O[C@H](CN(C)Cc1ccccn1)[C@@H](C)CN([C@H](C)CO)S2(=O)=O,x,1,104*,1,108*,75,40*,69*
N#Cc1c(N)nc(SCC(=O)c2ccc(Cl)cc2)c(C#N)c1-c1ccco1,x,0,x,x,x,x,x,x
C[C@@H]1CCCCO[C@H](CN(C)C(=O)Nc2ccc(F)cc2)[C@H](C)CN([C@@H](C)CO)C(=O)c2cc(NC(=O)Nc3ccc(C(F)(F)F)cc3)ccc2O1,-38,2,97*,-1,102*,115*,22,16
COc1cccc(-c2ccc3c(c2)O[C@@H](CN(C)Cc2cncnc2)[C@H](C)CN([C@H](C)CO)S3(=O)=O)c1,-19,-2,u,2,u,64,39*,72*
C[C@H]1CCCCO[C@@H](CN(C)Cc2ccccc2)[C@@H](C)CN([C@@H](C)CO)C(=O)c2cc(NC(=O)NC3CCCCC3)ccc2O1,-55,5,-116,2,x,x,x,x
SMILES,Pf Dd2 inh,IDH1 mut inh,T cruzi growth-1,KDM4C inh,T cruzi growth-2,T cruzi growth-3,3T3 cytotox,3T3 cytotox 2
COc1ccccc1C#Cc1ccc([C@H]2[C@@H](CO)N(C(=O)C3CC3)[C@H]2C#N)cc1,u,0,89,x,x,x,x,x
O=C(CCCCCCC(=O)Nc1ccccc1O)N/N=C/c1cc(Cl)cc(Cl)c1O,x,0,x,x,x,x,x,x
COc1ccc(NC(=O)C(C)N(c2ccc(C)c(C)c2)S(C)(=O)=O)cc1 (centres undefined),x,-1,x,x,x,x,x,x
C[C@H](CO)N1C[C@H](C)[C@H](CN(C)S(=O)(=O)c2ccccc2)Oc2ncc(/C=C/c3ccccc3)cc2C1=O,-49,-2,113*!,-3,u,78,13,71*
C[C@@H](NC(=O)C[C@@H]1CC[C@H]2[C@@H](COC[C@H](O)CN2C(=O)Nc2cc(Cl)cc(Cl)c2)O1)c1ccccc1,-2,x,100*,1,104*,91,30,52*
C[C@@H]1CCCCO[C@H](CN(C)Cc2ccc(C(F)(F)F)cc2)[C@@H](C)CN([C@H](C)CO)C(=O)c2cc(NC(=O)Nc3cccc4ccccc34)ccc2O1,34,x,u,-5,107*,87,15,6
O=C(O)[C@H]1[C@H](CO)[C@H]2Cn3c(ccc(/C=C/c4ccccc4)c3=O)[C@H]2N1C(=O)c1cnccn1,x,x,7,-3,x,x,x,x
C[C@H]1CN([C@@H](C)CO)S(=O)(=O)c2ccc(C#Cc3cccnc3)cc2O[C@@H]1CN(C)C,-29,5,11,-1,x,x,x,x
COc1ccc2c3c(n(C)c2c1)[C@H](CO)N(CC1CCCC1)CC31CCN(C(=O)Nc2ccccc2)CC1,-66,x,x,-3,x,x,x,x
O=C(CSc1nc2ccccc2c(=O)[nH]1)Nc1cccc(I)c1,x,0,x,x,x,x,x,x
CCCC#Cc1ccc2c(c1)O[C@H](CN(C)C(=O)Nc1ccc(OC)cc1)[C@@H](C)CN([C@@H](C)CO)S2(=O)=O,-35,-4,113*,0,112*,71,28,-15
Cc1cc(C)nc(NS(=O)(=O)c2ccc(Nc3nc(-c4ccc(O)cc4)cs3)cc2)n1,x,2,x,x,x,x,x,x
